This is an account of results in PubChem BioAssay.

The nature of test [1]: inhibitors of TNFa-induced NFkB p65 translocation, primary screen, imaging, HUVEC, MLSMR starter and 10KST1 sets (AID 438;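 active = inhibition above 20% together with a positive visual image hit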;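 note: compound added about 3h40 before a 20 min TNFalpha stimulation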;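 for inhibition: signal is the nuclear over cytoplasmic p65 intensity ratio per well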). The conditions noted are these: HUVEC TNFa-induced p65 nuclear translocation; cell count: measured here: nuclei count (cytotoxicity indicator), at 2.08 µM; inhibition: at 2 µM, stronger effect = higher value, 0% TNFa-plus-vehicle, 100% no-TNFa wells.
A short description of test [2]: inhibitors of mutant huntingtin aggregation, primary screen, imaging, exon1htt(103Q)mCFP cells, high-content imaging (AID 483;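 active = visual image review flags a hit and inhibition of aggregation exceeds 20%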;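 note: compound exposure lasted 3 days before fixation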;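 for nuclei count: percent of the per-plate median nuclei count of sample wells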). The conditions noted are these: exon1htt(103Q)mCFP cell line, aggregate imaging, at 2 µM; inhibition of aggregation: stronger effect = higher value; nuclei count: measured here: cell count, toxicity.
The nature of test [3]: inhibitors of E-selectin induction by TNFa, primary screen, imaging, HUVEC, immunofluorescence, MLSMR starter and 10KST1 sets (AID 487;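 active = visually confirmed hit in the image check and inhibition above 20%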;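 for inhibition: signal is fraction of cell area covered by stained E-selectin grains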;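 for nuclei count: 100% = median nuclei count of all wells on the same plate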). The conditions noted are these: HUVEC TNFalpha-induced E-selectin immunofluorescence imaging, at 2 µM; inhibition: stronger effect = higher value; nuclei count: measured here: cell number, toxicity.
The target of test [4] is Voltage-gated potassium channel subunit beta-2 (Rattus norvegicus) (UniProt P62483). Description: KvBeta enzyme negative modulators, primary screen, biochemical, NADPH fluorescence (AID 622;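 active = fluorescence slope higher than the sample average by over 3 SD, cut at about -0.22 in these data, passing the limit was not always enough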;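 note: slope of raw intensity against log time taken from 70 to 1610 s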). The conditions noted are these: recombinant KvBeta, 4-cyanobenzaldehyde reduction, at 10 µM, stronger effect = higher value.
Chain of Voltage-gated potassium channel subunit beta-2 (Rattus norvegicus) (P62483 whole entry, looked up): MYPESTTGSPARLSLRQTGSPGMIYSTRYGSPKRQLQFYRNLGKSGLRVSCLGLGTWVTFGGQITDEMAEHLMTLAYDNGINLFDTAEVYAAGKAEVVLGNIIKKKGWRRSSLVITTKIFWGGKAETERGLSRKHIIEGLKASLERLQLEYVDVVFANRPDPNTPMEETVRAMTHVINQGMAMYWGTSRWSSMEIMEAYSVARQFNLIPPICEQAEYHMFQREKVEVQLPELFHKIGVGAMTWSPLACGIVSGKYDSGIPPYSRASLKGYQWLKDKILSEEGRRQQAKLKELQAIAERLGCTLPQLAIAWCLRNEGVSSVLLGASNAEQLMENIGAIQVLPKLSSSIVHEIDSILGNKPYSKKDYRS
Test [5] shares this target. The test can be described thus: KvBeta positive modulators, primary screen, biochemical, NADPH fluorescence (AID 623;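 active = NADPH fluorescence slope more negative than the mean of all samples by about 3 SD, 99.7% confidence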;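 note: fluorescence intensity change per second fitted from 20 to 320 s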). The conditions noted are these: Recombinant KvBeta, NADPH fluorescence decrease slope, 10 min; at 10 µM; stronger effect = lower value.
Test [6] has as its target Muscarinic acetylcholine receptor M4 (Homo sapiens) (UniProt P08173). The test can be described thus: compounds altering M4/GIRK thallium flux, either direction, primary screen, M4 allosteric agonist project, cell-based, HEK293 M4/GIRK, BTC-AM (AID 625;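 active = fluorescence slope after compound addition differing from the mean of all tested samples at 99.7% confidence, mostly higher but some lower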;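 note: thallium influx through GIRK channels coupled to M4 in HEK293 cells with BTC-AM dye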). The conditions noted are these: at 10 µM, actives lie on both sides. Put shortly:
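assay system = HEK293 cells with M4 receptor and GIRK channels | medium = pH 7.3 thallium assay buffer | doses = 10 µM final, single point | timing = cells overnight at 37 °C, BTC-AM loading 1 h, reads 2 min total | signal = BTC-AM fluorescence, 1 Hz kinetic reads | read-out = post-addition slope, 15–24 s, of baseline-normalized fluorescence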

Test [7] can be described thus: inhibitors of Sendai virus-induced IRF3 signaling, primary screen, TLR/RLR signaling modifier project, cell-based, Sendai virus stimulus, luciferase, 10K MLSCN set (AID 602276).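 Note: firefly luciferase from ISG56 promoter only with Renilla not read in this screen; 0% = Sendai virus plus DMSO and 100% = medium plus DMSO without virus.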 The conditions noted are these: HEK293 RL24 IRF3 luciferase reporter, at 10 µM, stronger effect = higher value. For orientation: Reporter assays use an easily measured gene product as a stand-in for the process of interest.

Test [8] can be described thus: inhibitors of poly I:C-induced TLR3 signaling, primary screen, cell-based, poly I:C stimulus, luciferase, 10K MLSCN set (AID 602277;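 active = inhibition of the reporter signal at or above 50%; inactive = inhibition below 50%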). The conditions noted are these: HEK293-TLR3 RL24 IRF3 luciferase reporter, at 10 µM, stronger effect = higher value.
In test [9] the target is Alpha-2C adrenergic receptor (Homo sapiens) (UniProt P18825). Description: modulators of alpha2C/GIRK thallium flux, primary screen, cell-based, HEK293 alpha2C/GIRK1/2 (AID 624;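 active = fluorescence slope after compound addition differing from the mean of all screened samples at 99.7% confidence, in either direction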;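 note: slope of fluorescence ratio to pre-addition baseline per second over 15 to 24 s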). The conditions noted are these: thallium flux BTC fluorescence, at 10 µM, actives lie on both sides.
Chain of Alpha-2C adrenergic receptor (Homo sapiens) (P18825 whole entry, looked up): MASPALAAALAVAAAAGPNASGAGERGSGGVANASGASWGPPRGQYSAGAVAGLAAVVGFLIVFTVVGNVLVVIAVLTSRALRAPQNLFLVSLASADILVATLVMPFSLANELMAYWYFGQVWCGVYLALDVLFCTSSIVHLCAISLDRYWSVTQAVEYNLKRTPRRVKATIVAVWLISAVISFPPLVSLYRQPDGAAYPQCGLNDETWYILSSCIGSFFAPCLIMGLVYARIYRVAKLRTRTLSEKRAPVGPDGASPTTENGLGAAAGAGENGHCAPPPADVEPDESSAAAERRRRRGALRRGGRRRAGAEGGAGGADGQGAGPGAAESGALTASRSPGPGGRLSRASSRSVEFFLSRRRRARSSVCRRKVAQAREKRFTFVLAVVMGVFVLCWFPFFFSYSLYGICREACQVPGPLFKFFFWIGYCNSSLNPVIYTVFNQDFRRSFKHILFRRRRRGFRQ
Test [10] in a line: inhibitors of larval lipid processing in zebrafish, primary screen, whole organism, PED6 fluorescence, gall bladder and intestine (AID 686;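 active = a full or partial loss of lipid-probe fluorescence in the fish gall bladder, intestine or both, judged by eye; inactive = no fluorescence loss, or compound toxic to the fish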;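 note: larvae 5 to 7 days old with five fish per well; signal comes from phospholipase A2 cleavage of quenched PED6 carried via bile; overnight exposure to compound and PED6 before scoring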). The conditions noted are these: Zebrafish larvae PED6 lipid processing, fluorescence scoring; screened at 20 µM (by protocol). Put shortly:
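Also added: quenched phospholipase substrate PED6, 100 nM final, ingested by larvae; System: zebrafish larvae, 5-7 d; Quantity: 5 larvae per well; Compound: 20 µM single dose; Schedule: overnight compound and PED6 incubation; Read-out: visual per-well fluorescence inhibition score; Measured by: By-eye fluorescence microscopy; Medium: E3.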

The source made the active and inactive calls.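 Rule for the calls, unless noted: active = inhibition at or above 50% at 10 µM; inactive = inhibition below 50%.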

Chain of Muscarinic acetylcholine receptor M4 (Homo sapiens) (P08173 whole entry, looked up): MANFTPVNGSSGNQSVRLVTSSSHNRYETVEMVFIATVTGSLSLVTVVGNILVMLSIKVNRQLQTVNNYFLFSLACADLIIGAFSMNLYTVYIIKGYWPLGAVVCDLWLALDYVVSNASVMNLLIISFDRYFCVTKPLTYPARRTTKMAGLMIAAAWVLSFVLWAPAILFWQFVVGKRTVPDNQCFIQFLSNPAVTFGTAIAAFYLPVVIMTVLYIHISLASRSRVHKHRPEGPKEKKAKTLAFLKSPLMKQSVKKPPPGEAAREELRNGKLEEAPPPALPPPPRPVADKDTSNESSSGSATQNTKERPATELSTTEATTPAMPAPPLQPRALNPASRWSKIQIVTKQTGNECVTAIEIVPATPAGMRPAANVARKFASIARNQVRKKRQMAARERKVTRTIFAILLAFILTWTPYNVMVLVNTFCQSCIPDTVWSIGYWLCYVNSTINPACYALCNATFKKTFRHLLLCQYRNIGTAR

Broadly, the inhibition is the change of the read-out against control, counted positive when it falls. `COC(=O)c1cccc(NC(=O)C2COc3ccccc3O2)c1C` (stereo unspecified): the cell count in [1] worked out at 349. For the same compound, the inhibition in [1] was -3.3% (inactive); in test [3] it was -10.1% (inactive); in [7], -2.98% (inactive); in test [8] it was -15.7% (inactive). Also, in test [2], the inhibition of aggregation was 13.6% (inactive). The nuclei count came out at 102% in test [2] and 96.5% in test [3]. For the same compound, the fluorescence slope in [4] is -0.508 (inactive); in test [6], 0.0049 (inactive). The NADPH fluorescence slope in [5] is -1.7e-05 (inactive).

As for `COc1ccc(CN2C(=O)c3ccccc3C2C(=O)NC2CCCC2)c(OC)c1` (stereo unspecified), in test [1], the cell count worked out at 671. The inhibition is -4.8% (inactive) in [1], -53.3% (inactive) in [3], 14.9% (inactive) in [7] and 9.49% (inactive) in test [8]. Also, in [2], the inhibition of aggregation is 8.3% (inactive). Moreover, the nuclei count in [2] was 87.1%; in test [3], 112%. Further, the figures for the fluorescence slope in [4] and in test [6] were -0.443 (inactive) and 0.00535 (inactive), respectively. In addition, the NADPH fluorescence slope in test [5] is -4.9e-05 (inactive).

Turning to `C=CCn1cnc2c(NCc3ccccc3)ncnc21`, the cell count in test [1] worked out at 387. Further, the inhibition in test [1] is -13.3% (inactive); in test [3], 20.4% (inactive); in test [7] it was -54.3% (inactive); in [8] it was -89% (inactive). The inhibition of aggregation in test [2] was 3% (inactive). The nuclei count in test [2] was determined as 98.8%; in test [3], 142%. Further, the fluorescence slope is -0.587 (inactive) in test [4] and 0.00713 (inactive) in test [6]. Besides, the NADPH fluorescence slope in [5] was 3.1e-05 (inactive).

In the case of `CCNS(=O)(=O)c1ccc(S(=O)(=O)N(Cc2ccccn2)C2CCCCC2)cc1`, the cell count in test [1] came out at 579. Besides, the inhibition in [1] was 3.8% (inactive); in [3] it was -3.6% (inactive); in [7], 12.3% (inactive); in test [8], 40.2% (inactive). The inhibition of aggregation in test [2] is 6.6% (inactive). Besides, the nuclei count in test [2] came out at 108%; in [3], 100%. The fluorescence slope in [4] was -0.348 (inactive); in [6] it was 0.00588 (inactive). Further, the NADPH fluorescence slope in test [5] is -6.9e-05 (inactive).

For the compound `CC1CN(c2c3c(nc4ncnn24)CCCC3)CC(C)O1` (stereo unspecified), in test [1], the cell count was 752. Also, the inhibition in test [1] was 0% (inactive); in test [3], -31.5% (inactive); in [7], 14.7% (inactive); in test [8] it was 21.5% (inactive). The inhibition of aggregation in test [2] is -14.4% (inactive). Further, the nuclei count in [2] was found to be 99.9%; in test [3] it was 106%. Also, the fluorescence slope was -0.481 (inactive) in [4] and 0.00504 (inactive) in test [6]. For the same compound, the NADPH fluorescence slope in test [5] was 3.1e-05 (inactive).

Consider `COc1ccc(C(=O)CSc2nnc(CNc3ccc(C)cc3C)o2)cc1`, for which the cell count in test [1] turned out to be 606. The inhibition in test [1] is -4.1% (inactive); in test [3], -136% (inactive); in [7] it was 14.6% (inactive); in [8], 11.8% (inactive). The inhibition of aggregation in [2] was 3% (inactive). Also, the nuclei count is 101% in test [2] and 199% in test [3]. In addition, the fluorescence slope in test [4] is -0.469 (inactive); in test [6] it was 0.00401 (inactive). In addition, in [5], the NADPH fluorescence slope is -8.4e-05 (inactive).

In the case of `COc1cc(-c2nc(S(=O)(=O)c3ccc(C)cc3)c(N(C)C)o2)cc(OC)c1OC`, the cell count in test [1] was 432. Further, the inhibition in test [1] was -6.3% (inactive); in test [3], -57% (inactive); in [7] it was -11.7% (inactive); in test [8] it was -7.3% (inactive). The inhibition of aggregation in [2] was -5.1% (inactive). The nuclei count in test [2] worked out at 105%; in [3], 108%. Besides, the fluorescence slope in test [4] is -0.386 (inactive). Further, the NADPH fluorescence slope in test [5] is -9.2e-05 (inactive). Further, the slope in [9] was 0.00686 (inactive). Moreover, the outcome in test [10] was inactive.

With `Cc1ccc2nc(/C(C#N)=N/O)[nH]c2c1`, the cell count in [1] was 627. For the same compound, the inhibition in test [1] is -1.7% (inactive); in test [3], -34.1% (inactive); in test [7], 6.84% (inactive); in test [8], 6.68% (inactive). Besides, the inhibition of aggregation in test [2] is -7.3% (inactive). Also, the nuclei count in [2] is 112%; in test [3] it was 119%. The fluorescence slope in test [4] is -0.376 (inactive). Besides, in [5], the NADPH fluorescence slope is -8.1e-05 (inactive). The slope in [9] was 0.00426 (inactive). In addition, in test [10], the compound was classed as inactive.

Take `CC(C)(C)C1CCc2c(sc3c2C(=O)NC(c2ccco2)N3)C1` (stereo unspecified): the cell count in test [1] was found to be 639. For the same compound, the inhibition in test [1] is -34.8% (inactive); in test [3], 15.7% (inactive); in [7], -39.4% (inactive); in [8], -133% (inactive). In test [2], the inhibition of aggregation was 14.3% (inactive). Also, the figures for the nuclei count in [2] and in test [3] were 125% and 97%, respectively. In addition, the results for the fluorescence slope in test [4] and in test [6] were -0.506 (inactive) and 0.00491 (inactive), respectively. Also, in [5], the NADPH fluorescence slope was 2.4e-05 (inactive).

For `CN(Cc1cnn(C)c1)C(=O)c1cc2ccccc2oc1=O`, the cell count in [1] worked out at 682. Moreover, the inhibition is 13% (inactive) in test [1], 40% (inactive) in test [3], 11.1% (inactive) in test [7] and 14% (inactive) in test [8]. In test [2], the inhibition of aggregation was -9.2% (inactive). Also, the nuclei count in test [2] came to 92.1%; in test [3], 98.2%. The fluorescence slope in test [4] was -0.484 (inactive); in test [6], 0.00454 (inactive). Besides, the NADPH fluorescence slope in test [5] is -5.1e-05 (inactive).

Consider `CCOC(=O)c1oc2ccccc2c1CSc1nnnn1-c1ccc(OC)cc1`, for which the cell count in test [1] is 381. Moreover, the inhibition in test [1] is -7.7% (inactive); in test [3], -102% (inactive); in [7] it was 25.7% (inactive); in test [8], 30.2% (inactive). The inhibition of aggregation in test [2] was 6.8% (inactive). The nuclei count amounted to 95.4% in test [2] and 110% in test [3]. The results for the fluorescence slope in [4] and in [6] were -0.54 (inactive) and 0.00514 (inactive), respectively. Further, in [5], the NADPH fluorescence slope was -4.1e-05 (inactive).

Take `CCN1CCN(S(=O)(=O)c2ccc(S(=O)(=O)N(CC)Cc3ccccc3)cc2)CC1`: the cell count in test [1] is 579. Further, the inhibition is -0.8% (inactive) in test [1], -27.9% (inactive) in test [3], 16.4% (inactive) in [7] and 16.6% (inactive) in test [8]. Also, the inhibition of aggregation in test [2] is -9.2% (inactive). Moreover, the nuclei count in test [2] was found to be 104%; in [3] it was 108%. Further, the fluorescence slope is -0.527 (inactive) in [4] and 0.00522 (inactive) in test [6]. In addition, the NADPH fluorescence slope in [5] is 4.3e-06 (inactive).

As to `Cc1ccc(-c2nnn(CC(=O)N(CC3CCCO3)C(C(=O)NC(C)(C)C)c3ccc(F)cc3)n2)o1` (stereo unspecified), the cell count in test [1] worked out at 415. Also, the inhibition is 5.7% (inactive) in test [1], -64% (inactive) in test [3], 9.86% (inactive) in [7] and 15.3% (inactive) in [8]. Also, the inhibition of aggregation in test [2] is 3.4% (inactive). Moreover, the nuclei count was 112% in test [2] and 118% in test [3]. Besides, the fluorescence slope is -0.563 (inactive) in test [4] and 0.00486 (inactive) in test [6]. Besides, the NADPH fluorescence slope in [5] is -3.8e-05 (inactive).

As to `Cc1ccc(OCC(O)Cn2c(=N)n(CCN3CCCCC3)c3ccccc32)cc1` (stereo unspecified), in test [1], the cell count was 277. The inhibition in test [1] is 4.5% (inactive); in [3], -6.5% (inactive); in test [7] it was -33.6% (inactive); in [8], 62.2% (active). Further, in [2], the inhibition of aggregation was 2.3% (inactive). Moreover, the nuclei count in test [2] is 63.4%; in test [3], 96.8%. Besides, the fluorescence slope in test [4] was -0.381 (inactive); in test [6], 0.00474 (inactive). In addition, the NADPH fluorescence slope in test [5] was -4.1e-05 (inactive).
